Data as given in publication PMC2261226 (EMBO Reports, 2008).
Residue numbers refer to the chain shown, from its start. Each block holds one compound with its values, some of them ahead of it.

How the values were obtained:
AIRE–PHD1 = assay: Histone pull-down after EDTA treatment; details: 50 mM EDTA, overnight 4 °C prior to histone binding
How it was run: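 AIRE–PHD1 expressed as a glutathione-S-transferase (GST) fusion and incubated with whole histones. Bound H3 detected by western blot with anti-H3; GST-PHD protein visualised by Coomassie staining.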

AIRE–PHD1 WT [1] = target: T1, AIRE–PHD1 WT (Homo sapiens, UniProt O43918); assay: biochemical; format: binding
T1 sequence (O43918 293-349 limits assumed): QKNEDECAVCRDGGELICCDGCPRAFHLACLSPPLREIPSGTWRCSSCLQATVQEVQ

AIRE–PHD1 WT [2] = target: AIRE–PHD1 WT (Homo sapiens, UniProt O43918); assay: Tryptophan fluorescence titration, AIRE-PHD1 wild type; format: binding
AIRE–PHD1 D297A [3] = target: T2, AIRE–PHD1 D297A (Homo sapiens, UniProt O43918, D297A); assay: Tryptophan fluorescence titration, AIRE-PHD1 D297A; format: binding
T2 sequence (O43918 290-349 D297A): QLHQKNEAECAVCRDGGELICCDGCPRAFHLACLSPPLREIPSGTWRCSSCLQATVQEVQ
How it was run: (§1)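 Tryptophan fluorescence spectroscopy titration of AIRE–PHD1 point mutants with histone H3 peptides: H3K4me0 for all; D297A also with H3K4me3. Dissociation constants were derived from the titrations. ND denotes binding too weak to quantify reliably.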

AIRE–PHD1 V301M = target: T3, AIRE–PHD1 V301M (Homo sapiens, UniProt O43918, V301M); assay: Tryptophan fluorescence titration, AIRE-PHD1 V301M; format: binding
T3 sequence (O43918 296-343 V301M limits assumed): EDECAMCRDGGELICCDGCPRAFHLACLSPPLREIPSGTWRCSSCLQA
How it was run: as §1

AIRE–PHD1 C311Y = target: T4, AIRE–PHD1 C311Y (Homo sapiens, UniProt O43918, C311Y); assay: Tryptophan fluorescence titration, AIRE-PHD1 C311Y; format: binding
T4 sequence (O43918 296-343 C311Y limits assumed): T3 sequence (O43918 296-343 V301M limits assumed) with M6V, C16Y
How it was run: as §1

AIRE–PHD1 D312A [4] = target: T5, AIRE–PHD1 D312A (Homo sapiens, UniProt O43918, D312A); assay: Tryptophan fluorescence titration, AIRE-PHD1 D312A; format: binding
T5 sequence (O43918 296-343 D312A limits assumed): T3 sequence (O43918 296-343 V301M limits assumed) with M6V, D17A
How it was run: as §1

AIRE–PHD1 D297A [5] = target: T2, AIRE–PHD1 D297A; assay: Isothermal titration calorimetry, AIRE-PHD1 D297A; format: binding
AIRE–PHD1 D312A [6] = target: T5, AIRE–PHD1 D312A; assay: Isothermal titration calorimetry, AIRE-PHD1 D312A; format: binding
How it was run: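 ITC of H3K4me0 (histone H3, non-methylated K4) peptide binding to the AIRE–PHD1 D312A mutant. Sequential heat pulses were integrated, corrected for heat of dilution, and fit to a single-site binding model by nonlinear least squares to give N, Kd, ΔH and ΔS. ND denotes binding too weak to quantify reliably.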

AIRE–PHD1 wild type [7] = target: AIRE–PHD1 wild type (UniProt O43918); assay: NMR titration
AIRE–PHD1 wild type [8] = target: AIRE–PHD1 wild type (UniProt O43918); assay: other fluorescence titration
AIRE–PHD1 wild type [9] = target: AIRE–PHD1 wild type (UniProt O43918); assay: ITC

Compound: C[C@H](N)C(=O)N[C@@H](CCCNC(=N)N)C(=O)N[C@H](C(=O)N[C@@H](CCCCN)C(=O)N[C@@H](CCC(N)=O)C(=O)N[C@H](C(=O)N[C@@H](C)C(=O)N[C@@H](CCCNC(=N)N)C(=O)N[C@@H](CCCCN)C(=O)N[C@@H](CO)C(=O)O)[C@@H](C)O)[C@@H](C)O [H3K4me0]
Kd (AIRE–PHD1 WT [1]): 6.5 ± 0.2 µM | Kd (AIRE–PHD1 WT [2]): 4.7 ± 0.8 µM | Kd (AIRE–PHD1 D297A [3]): 173 ± 18.6 µM | Kd (AIRE–PHD1 V301M): 6.8 ± 0.4 µM | Kd (AIRE–PHD1 C311Y): > 500 µM | Kd (AIRE–PHD1 D312A [4]): > 500 µM | Kd (AIRE–PHD1 D297A [5]): 147 ± 6.1 µM | Kd (AIRE–PHD1 D312A [6]): > 714 µM

Compound: histone H3 N-terminal peptide H3K4me0 (NMR, fluorescence, ITC)
maximum average chemical shift change (AIRE–PHD1 wild type [7]): 0.9 p.p.m.

Compound: histone H3 N-terminal peptide H3K4me1 (NMR, fluorescence, ITC)
Kd (AIRE–PHD1 wild type [8]): 21.4 µM | Kd (AIRE–PHD1 wild type [9]): 55.6 µM

Other lines, results leading:

effect on H3 binding, in words (AIRE–PHD1): greatly reduced
Compound: O=C(O)CN(CCN(CC(=O)O)CC(=O)O)CC(=O)O [EDTA]

Kd (AIRE–PHD1 wild type [8]): > 500 µM | Kd (AIRE–PHD1 wild type [9]): 714 µM
Compound: histone H3 N-terminal peptide H3K4me2 (NMR, fluorescence, ITC)
